Data taken from ChEMBL document CHEMBL4130443, “Targeting breast cancer stem cells by novel HDAC3-selective inhibitors” (Eur J Med Chem, 2017).
The source made the active and inactive calls. The calls are words filed in the database; no cut-off is given here.

Tests used:
[1] = biological target: Histone deacetylase 5 (Homo sapiens) (UniProt Q9UQL6); assay: Inhibition of human HDAC5 at 1 uM using Boc-Lys(trifluoroacetyl)-AMC substrate
How it was run: (§1)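 Isoform profiling run by a commercial vendor with compounds at 1 µM. Values are percent inhibition, each the average of two determinations.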

[2] = biological target: Histone deacetylase 4 (Homo sapiens) (UniProt P56524); assay: Inhibition of human HDAC4 at 1 uM using Boc-Lys(trifluoroacetyl)-AMC substrate; how it was run: as §1
Sequence of Histone deacetylase 4 (Homo sapiens) (P56524 whole entry, the tested form may be a part): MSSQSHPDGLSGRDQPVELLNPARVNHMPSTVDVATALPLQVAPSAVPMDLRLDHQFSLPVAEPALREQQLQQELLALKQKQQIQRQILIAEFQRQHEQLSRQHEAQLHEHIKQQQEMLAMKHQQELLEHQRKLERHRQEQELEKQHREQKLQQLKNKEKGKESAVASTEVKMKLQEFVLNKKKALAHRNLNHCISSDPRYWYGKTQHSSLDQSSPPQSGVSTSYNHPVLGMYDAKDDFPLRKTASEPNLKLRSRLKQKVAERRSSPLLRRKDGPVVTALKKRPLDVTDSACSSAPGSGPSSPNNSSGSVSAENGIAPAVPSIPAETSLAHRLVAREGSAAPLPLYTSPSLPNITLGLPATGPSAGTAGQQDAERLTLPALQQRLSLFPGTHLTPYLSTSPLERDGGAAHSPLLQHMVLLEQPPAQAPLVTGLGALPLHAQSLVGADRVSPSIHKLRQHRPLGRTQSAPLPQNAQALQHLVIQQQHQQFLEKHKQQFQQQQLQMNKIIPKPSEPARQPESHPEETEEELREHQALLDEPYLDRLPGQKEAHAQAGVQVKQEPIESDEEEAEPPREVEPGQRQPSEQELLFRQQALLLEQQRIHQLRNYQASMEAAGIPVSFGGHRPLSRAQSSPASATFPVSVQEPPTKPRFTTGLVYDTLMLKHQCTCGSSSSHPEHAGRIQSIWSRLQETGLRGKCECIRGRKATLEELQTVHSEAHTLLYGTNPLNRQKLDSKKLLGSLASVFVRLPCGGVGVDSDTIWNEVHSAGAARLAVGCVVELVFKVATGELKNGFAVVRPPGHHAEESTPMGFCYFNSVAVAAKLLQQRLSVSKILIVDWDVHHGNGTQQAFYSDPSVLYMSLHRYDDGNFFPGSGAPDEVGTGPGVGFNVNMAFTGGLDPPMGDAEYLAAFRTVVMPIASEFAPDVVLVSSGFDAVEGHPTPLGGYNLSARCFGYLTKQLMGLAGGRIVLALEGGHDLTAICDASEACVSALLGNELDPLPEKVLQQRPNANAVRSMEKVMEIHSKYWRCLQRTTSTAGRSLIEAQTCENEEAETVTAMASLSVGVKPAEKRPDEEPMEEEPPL

[3] = biological target: T1, Protein deacetylase HDAC6 (Homo sapiens) (UniProt Q9UBN7); assay: Inhibition of human HDAC6 at 1 uM using p53 (379 to 382 residues) derived fluorogenic peptide RHKKAc; how it was run: as §1
T1 sequence (whole entry): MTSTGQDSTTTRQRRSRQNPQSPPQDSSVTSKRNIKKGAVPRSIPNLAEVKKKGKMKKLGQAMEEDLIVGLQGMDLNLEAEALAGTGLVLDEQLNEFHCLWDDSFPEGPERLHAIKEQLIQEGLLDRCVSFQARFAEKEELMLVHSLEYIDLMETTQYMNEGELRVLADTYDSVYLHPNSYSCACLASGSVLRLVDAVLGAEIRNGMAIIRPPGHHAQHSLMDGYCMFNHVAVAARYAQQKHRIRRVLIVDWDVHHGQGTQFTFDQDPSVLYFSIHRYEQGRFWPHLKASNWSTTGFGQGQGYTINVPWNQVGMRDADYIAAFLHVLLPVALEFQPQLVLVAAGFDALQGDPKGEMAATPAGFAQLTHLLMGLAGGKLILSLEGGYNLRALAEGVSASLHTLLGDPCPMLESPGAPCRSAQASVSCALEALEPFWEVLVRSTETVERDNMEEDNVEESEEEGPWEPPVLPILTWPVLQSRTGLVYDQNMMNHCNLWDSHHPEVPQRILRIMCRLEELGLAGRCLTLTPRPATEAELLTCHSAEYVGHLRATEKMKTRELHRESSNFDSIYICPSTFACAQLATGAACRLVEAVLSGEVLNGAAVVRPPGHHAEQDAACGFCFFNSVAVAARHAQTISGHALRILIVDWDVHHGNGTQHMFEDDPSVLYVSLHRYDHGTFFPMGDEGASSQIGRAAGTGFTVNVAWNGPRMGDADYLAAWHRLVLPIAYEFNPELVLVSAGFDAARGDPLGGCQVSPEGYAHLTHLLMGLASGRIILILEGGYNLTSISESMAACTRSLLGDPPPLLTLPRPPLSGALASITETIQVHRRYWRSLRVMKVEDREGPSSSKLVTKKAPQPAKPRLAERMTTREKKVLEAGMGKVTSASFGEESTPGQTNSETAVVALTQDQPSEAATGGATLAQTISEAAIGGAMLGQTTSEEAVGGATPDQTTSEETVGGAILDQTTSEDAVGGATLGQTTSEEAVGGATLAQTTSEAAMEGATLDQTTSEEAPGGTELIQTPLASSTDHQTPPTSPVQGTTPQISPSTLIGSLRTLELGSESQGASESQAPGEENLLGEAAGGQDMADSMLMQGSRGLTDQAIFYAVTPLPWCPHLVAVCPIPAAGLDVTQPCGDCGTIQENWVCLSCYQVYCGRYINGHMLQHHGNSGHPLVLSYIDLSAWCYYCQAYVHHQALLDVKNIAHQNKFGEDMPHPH

Histone deacetylase 1 [4] = biological target: T2, Histone deacetylase 1 (Homo sapiens, UniProt Q13547); assay: Inhibition of human HDAC1 at 1 uM using p53 (379 to 382 residues) derived fluorogenic peptide RHKKAc; how it was run: as §1
T2 sequence (Q13547 whole entry, the tested form may be a part): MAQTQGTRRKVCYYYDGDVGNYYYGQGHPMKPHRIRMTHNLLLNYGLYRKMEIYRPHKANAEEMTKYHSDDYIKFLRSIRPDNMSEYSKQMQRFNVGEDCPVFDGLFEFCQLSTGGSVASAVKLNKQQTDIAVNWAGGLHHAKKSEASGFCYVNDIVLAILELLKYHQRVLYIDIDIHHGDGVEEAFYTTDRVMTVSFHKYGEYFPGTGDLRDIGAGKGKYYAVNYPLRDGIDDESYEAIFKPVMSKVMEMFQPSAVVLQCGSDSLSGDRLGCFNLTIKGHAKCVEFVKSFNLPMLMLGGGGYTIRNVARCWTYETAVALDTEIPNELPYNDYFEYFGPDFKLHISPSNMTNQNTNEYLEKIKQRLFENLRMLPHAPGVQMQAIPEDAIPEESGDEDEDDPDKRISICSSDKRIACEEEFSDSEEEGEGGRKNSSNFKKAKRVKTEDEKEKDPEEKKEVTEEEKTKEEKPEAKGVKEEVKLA

Histone deacetylase 2 [5] = biological target: T3, Histone deacetylase 2 (Homo sapiens, UniProt Q92769); assay: Inhibition of human HDAC2 at 1 uM using p53 (379 to 382 residues) derived fluorogenic peptide RHKKAc; how it was run: as §1
T3 sequence (Q92769 whole entry, the tested form may be a part): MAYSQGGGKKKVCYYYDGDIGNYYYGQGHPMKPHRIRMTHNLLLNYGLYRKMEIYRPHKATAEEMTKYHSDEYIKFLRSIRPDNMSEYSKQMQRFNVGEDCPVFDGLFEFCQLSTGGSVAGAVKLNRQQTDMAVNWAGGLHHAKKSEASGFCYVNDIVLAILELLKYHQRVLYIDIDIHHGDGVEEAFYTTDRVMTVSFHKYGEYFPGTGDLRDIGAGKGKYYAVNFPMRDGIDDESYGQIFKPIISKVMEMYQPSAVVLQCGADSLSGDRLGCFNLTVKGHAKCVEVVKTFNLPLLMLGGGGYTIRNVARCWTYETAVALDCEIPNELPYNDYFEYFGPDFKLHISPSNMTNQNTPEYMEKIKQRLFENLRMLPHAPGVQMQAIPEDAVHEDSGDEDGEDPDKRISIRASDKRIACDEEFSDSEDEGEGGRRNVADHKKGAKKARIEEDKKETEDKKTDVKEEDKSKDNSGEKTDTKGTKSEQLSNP

[6] = biological target: Histone deacetylase 3/Nuclear receptor corepressor 2 (HDAC3/NCoR2) (Homo sapiens) (UniProt O15379+Q9Y618); assay: Inhibition of human HDAC3/NCOR2 at 1 uM using p53 (379 to 382 residues) derived fluorogenic peptide RHKKAc; type: protein-complex assay; how it was run: as §1
[7] = biological target: T4, Histone deacetylase 8 (Homo sapiens) (UniProt Q9BY41); assay: Inhibition of human HDAC8 at 1 uM using p53 (379 to 382 residues) derived fluorogenic peptide RHKAcKAc; how it was run: as §1
T4 sequence (whole entry): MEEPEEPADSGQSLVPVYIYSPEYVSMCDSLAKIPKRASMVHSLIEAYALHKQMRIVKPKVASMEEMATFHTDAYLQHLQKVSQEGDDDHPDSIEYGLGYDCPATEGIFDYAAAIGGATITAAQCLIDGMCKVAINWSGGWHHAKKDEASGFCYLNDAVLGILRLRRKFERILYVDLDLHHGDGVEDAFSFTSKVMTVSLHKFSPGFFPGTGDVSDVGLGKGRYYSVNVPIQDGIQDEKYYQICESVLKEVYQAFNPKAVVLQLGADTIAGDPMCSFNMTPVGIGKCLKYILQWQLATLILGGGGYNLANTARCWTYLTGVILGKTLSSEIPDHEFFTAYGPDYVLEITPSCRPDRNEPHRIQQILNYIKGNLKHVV

[8] = biological target: T4, Histone deacetylase 8 (Homo sapiens); assay: Inhibition of HDAC8 in human MDA-MB-231 cells assessed as reduction in Notch1 expression at 0.25 uM incubated for 48 hrs by Western blot method; type: cell-based
How it was run: (§2)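 Cells treated 48 h at the indicated concentrations, with a reference HDAC inhibitor at 0.25 µM as positive control on each blot. Lysed in 1% SDS, 10 mM EDTA, 50 mM Tris-HCl pH 8.1 with protease/phosphatase inhibitors, then sonicated. Equal protein by SDS-PAGE on nitrocellulose. Primary antibodies 1:1000 overnight at 4°C, HRP secondary, ECL. Blots for pan-H3 and H3K9 acetylation, tubulin acetylation and Notch1.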

[9] = biological target: T1, Protein deacetylase HDAC6 (Homo sapiens); assay: Inhibition of HDAC6 in human MDA-MB-231 cells assessed as increase in histone H3K9 acetylation at 0.25 uM incubated for 48 hrs by Western blot method; type: cell-based; conditions: in the assay text read “tubulin acetylation” for “histone H3K9 acetylation”; how it was run: as §2
[10] = biological target: T1, Protein deacetylase HDAC6 (Homo sapiens); assay: Inhibition of HDAC6 in human MDA-MB-231 cells assessed as increase in histone H3K9 acetylation at 0.1 to 2.5uM incubated for 48 hrs by Western blot method; type: cell-based; conditions: in the assay text read “tubulin acetylation” for “histone H3K9 acetylation”; how it was run: as §2
[11] = biological target: T5, Histone deacetylase (Homo sapiens) (UniProt Q13547+O15379+Q9UBN7+Q92769+Q9UQL6+Q8WUI4+Q9BY41+Q96DB2+P56524+Q9UKV0+Q969S8); assay: Inhibition of HDAC in human MDA-MB-231 cells assessed as increase in histone H3K9 acetylation at 0.1 to 2.5uM incubated for 48 hrs by Western blot method; type: cell-based; how it was run: as §2
[12] = biological target: T4, Histone deacetylase 8 (Homo sapiens); assay: Inhibition of HDAC8 in human MDA-MB-231 cells assessed as reduction in Notch1 expression at 2.5uM incubated for 48 hrs by Western blot method; type: cell-based; how it was run: as §2
[13] = biological target: T5, Histone deacetylase (Homo sapiens); assay: Inhibition of HDAC in human MDA-MB-231 cells assessed as increase in histone H3 acetylation at 0.1 to 2.5uM incubated for 48 hrs by Western blot method; type: cell-based; how it was run: as §2
Histone deacetylase 2 [14] = biological target: T3, Histone deacetylase 2; assay: Inhibition of human HDAC2 using p53 (379 to 382 residues) derived fluorogenic peptide RHKKAc
Histone deacetylase 1 [15] = biological target: T2, Histone deacetylase 1; assay: Inhibition of human HDAC1 using p53 (379 to 382 residues) derived fluorogenic peptide RHKKAc
Homo sapiens = species on record: Homo sapiens; assay: Selectivity index, ratio of IC50 for human HDAC1 to IC50 for human HDAC3
[16] = biological target: Histone deacetylase 3/Nuclear receptor corepressor 2 (HDAC3/NCoR2) (Homo sapiens, UniProt O15379); assay: Inhibition of human HDAC3/NCOR2 using p53 (379 to 382 residues) derived fluorogenic peptide RHKKAc; type: protein-complex assay
MDA-MB-231 [17] = assay: Effect on beta-catenin mRNA expression in human MDA-MB-231 cells at 0.5 to 5 uM by RT-PCR method; type: cell-based; conditions: mda-mb-231, 5 µM
How it was run: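 Monolayer cells treated at graded concentrations. Total RNA isolated with TRIzol. β-catenin mRNA assessed by RT-PCR with β-actin as reference.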

MDA-MB-231 [18] = assay: Cytotoxicity in human MDA-MB-231 cells assessed as reduction in cell viability incubated for 24 to 72 hrs by MTT assay; type: functional, cell-based
How it was run: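 MDA-MB-231 seeded 5,000 cells/well with 10% FBS, left overnight, then exposed to agents in 5% FBS for 24, 48 and 72 h. MTT added for 1 h, dye dissolved in DMSO, absorbance at 560 nm. Viability given as percent of the matching vehicle-treated control. N = 6.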

[19] = biological target: Histone deacetylase 3 (Homo sapiens) (UniProt O15379); assay: Inhibition of HDAC3 in human MDA-MB-231 cells assessed as reduction in Akt phosphorylation at 0.5 to 5 uM by immunoblotting; type: cell-based
Sequence of Histone deacetylase 3 (Homo sapiens) (O15379 whole entry): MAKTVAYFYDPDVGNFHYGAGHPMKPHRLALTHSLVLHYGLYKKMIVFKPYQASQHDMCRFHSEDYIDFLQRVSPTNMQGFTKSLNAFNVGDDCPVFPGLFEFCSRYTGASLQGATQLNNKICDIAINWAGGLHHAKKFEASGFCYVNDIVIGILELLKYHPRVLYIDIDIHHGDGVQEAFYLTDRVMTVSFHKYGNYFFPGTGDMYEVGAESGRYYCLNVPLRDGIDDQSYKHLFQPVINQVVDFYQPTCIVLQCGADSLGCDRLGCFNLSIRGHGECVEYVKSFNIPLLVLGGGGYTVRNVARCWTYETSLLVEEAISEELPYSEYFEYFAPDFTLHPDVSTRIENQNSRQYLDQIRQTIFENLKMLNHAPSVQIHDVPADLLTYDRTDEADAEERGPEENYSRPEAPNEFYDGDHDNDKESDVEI
How it was run: (§3)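 Monolayer cells treated in 5% FBS at graded concentrations. Lysed in SDS/EDTA/Tris pH 8.1 buffer, equal protein immunoblotted with primary antibodies 1:1000 overnight at 4°C. Detected by ECL for phospho-Akt, β-catenin and histone H3 pan/H3K9 acetylation.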

[20] = biological target: Histone deacetylase 3 (Homo sapiens) (UniProt O15379); assay: Inhibition of HDAC3 in human MDA-MB-231 cells assessed as increase in histone H3 acetylation at 0.5 to 5 uM by immunoblotting; type: cell-based; how it was run: as §3
MDA-MB-231 [21] = assay: Inhibition of colony formation of human MDA-MB-231 cells incubated for 48 hrs by crystal violet staining based assay; conditions: MDA-MB-231, 48 h
[22] = biological target: Histone deacetylase 3 (Homo sapiens) (UniProt O15379); assay: Inhibition of HDAC3 in human MDA-MB-231 cells assessed as reduction in beta-catenin expression at 0.5 to 5 uM by immunoblotting; type: cell-based; how it was run: as §3
MDA-MB-231 [23] = assay: Growth inhibition of human MDA-MB-231 cells incubated for 48 to 72 hrs by crystal violet staining based assay; type: functional, cell-based
How it was run: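 Cells plated at 5000/well and left overnight, then treated in 5% FBS for 24, 48 and 72 h. Washed with PBS, stained 20 min with 0.5% crystal violet in 20% methanol, stain solubilized in 2% SDS, absorbance read at 550. Growth inhibition calculated as (1-Nt/Nc) x 100 against vehicle wells. N = 6.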

MDA-MB-231 [24] = assay: Inhibition of mammosphere formation of human MDA-MB-231 cells incubated for 7 days; conditions: MDA-MB-231, 168 h
[25] = biological target: T4, Histone deacetylase 8 (Homo sapiens); assay: Inhibition of HDAC8 in human MDA-MB-231 cells assessed as reduction in Notch1 expression at 0.1 to 2.5uM incubated for 48 hrs by Western blot method; type: cell-based; how it was run: as §2

Sequence of Histone deacetylase 5 (Homo sapiens) (Q9UQL6 whole entry, canonical isoform): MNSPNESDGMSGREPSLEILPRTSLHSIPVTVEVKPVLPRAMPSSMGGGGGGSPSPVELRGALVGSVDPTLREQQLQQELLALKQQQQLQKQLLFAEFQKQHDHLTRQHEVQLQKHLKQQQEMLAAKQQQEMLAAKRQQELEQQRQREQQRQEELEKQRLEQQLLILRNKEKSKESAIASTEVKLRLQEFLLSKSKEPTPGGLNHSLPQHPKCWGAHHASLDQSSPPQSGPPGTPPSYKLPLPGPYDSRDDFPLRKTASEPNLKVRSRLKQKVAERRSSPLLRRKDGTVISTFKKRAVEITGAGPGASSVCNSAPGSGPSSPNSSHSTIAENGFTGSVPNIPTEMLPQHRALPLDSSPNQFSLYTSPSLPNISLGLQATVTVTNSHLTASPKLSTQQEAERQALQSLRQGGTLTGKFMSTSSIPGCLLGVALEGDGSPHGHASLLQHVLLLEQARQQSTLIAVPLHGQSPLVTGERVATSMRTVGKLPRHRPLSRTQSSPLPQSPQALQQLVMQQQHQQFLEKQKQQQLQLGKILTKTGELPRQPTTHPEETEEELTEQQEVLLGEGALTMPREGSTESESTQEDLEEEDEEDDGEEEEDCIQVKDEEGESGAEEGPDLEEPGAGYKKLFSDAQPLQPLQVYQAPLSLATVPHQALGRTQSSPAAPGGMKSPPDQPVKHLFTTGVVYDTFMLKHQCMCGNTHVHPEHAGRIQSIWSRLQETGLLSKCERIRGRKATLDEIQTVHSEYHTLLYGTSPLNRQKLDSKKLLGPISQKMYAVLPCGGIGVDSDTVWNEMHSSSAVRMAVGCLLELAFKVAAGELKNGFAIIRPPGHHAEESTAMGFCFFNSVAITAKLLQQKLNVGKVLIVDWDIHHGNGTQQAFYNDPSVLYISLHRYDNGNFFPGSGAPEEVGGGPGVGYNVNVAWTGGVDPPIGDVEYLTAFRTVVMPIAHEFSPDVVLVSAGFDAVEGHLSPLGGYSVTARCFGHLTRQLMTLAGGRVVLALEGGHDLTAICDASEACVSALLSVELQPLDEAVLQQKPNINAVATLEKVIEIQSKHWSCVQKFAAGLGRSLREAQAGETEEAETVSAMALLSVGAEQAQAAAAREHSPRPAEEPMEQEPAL

| SMILES | inhibition [1] | inhibition [2] | inhibition [3] | inhibition (Histone deacetylase 1 [4]) | inhibition (Histone deacetylase 2 [5]) | inhibition [6] | inhibition [7] | inhibition [10] | IC50 (Histone deacetylase 2 [14]) | IC50 (Histone deacetylase 1 [15]) | Ratio IC50 (Homo sapiens) | IC50 [16] | further results |
| --- | --- | --- | --- | --- | --- | --- | --- | --- | --- | --- | --- | --- | --- |
| CC(C)[C@H](C(=O)Nc1ccc(C(=O)NO)cc1)c1ccccc1 | 0% | 21% | 100% | 95% | 72% | 93% | 87% | – | – | – | – | – | inhibition [8]: Active; inhibition [9]: Active |
| CC(C)[C@@H](C(=O)Nc1ccc(C(=O)Nc2ccccc2N)cc1)c1ccccc1 | 9% | 9% | 16% | 80% | 57% | 76% | 38% | inactive | – | – | – | – | inhibition [11]: Active; inhibition [12]: Active; inhibition [13]: Active |
| CC(C)[C@@H](C(=O)Nc1ccc(C(=O)Nc2ccc(F)cc2N)cc1)c1ccccc1 | 0% | 0% | 0% | 42% | 26% | 78% | 6% | – | 1.8 µM | 1.2 µM | 1.2 | 1 µM | – |
| Nc1cc(F)ccc1NC(=O)c1ccc(NC(=O)Cc2ccccc2)cc1 | – | – | – | – | – | – | – | – | 3.2 µM | 2.3 µM | – | 0.18 µM | Activity (MDA-MB-231 [17]): Non-Toxic; IC50 (MDA-MB-231 [18]): ≥ 10 µM; inhibition [19]: Dose-dependent effect; inhibition [20]: Dose-dependent effect; IC50 (MDA-MB-231 [21]): 0.5 to 1 µM; inhibition [22]: Dose-dependent effect; IC50 (MDA-MB-231 [23]): ≥ 10 µM; IC50 (MDA-MB-231 [24]): 0.5 to 1 µM |
| CC(C)[C@H](C(=O)Nc1ccc(C(=O)Nc2ccccc2N)cc1)c1ccccc1 | 0% | 0% | 20% | 55% | 31% | 30% | 7% | inactive | – | – | – | – | inhibition [25]: inactive; inhibition [11]: Active; inhibition [13]: Active |
| CC(C)[C@@H](C(=O)Nc1ccc(C(=O)Nc2ccc(F)cc2N)nc1)c1ccccc1 | – | – | – | – | – | – | – | inactive | 1.1 µM | 0.52 µM | 6.5 | 0.08 µM | inhibition [25]: inactive |
| C[C@@H](C(=O)Nc1ccc(C(=O)Nc2ccc(F)cc2N)cc1)c1ccccc1 | – | – | – | – | – | – | – | – | 2.8 µM | 1.8 µM | 8.6 | 0.21 µM | – |
